In ChEMBL document CHEMBL1155789, “Design, synthesis, and evaluation of 3C protease inhibitors as anti-enterovirus 71 agents” (Bioorg Med Chem, 2008):
pEC50, pIC50, pKi: −log10 of the molar value. The source made the active and inactive calls. The rule behind the calls is not given here.

What was measured:
Echovirus E6 = assay: Antiviral activity against Human echovirus 6; type: functional, organism-based; settings: Enterovirus B
Echovirus E9 = assay: Antiviral activity against Human echovirus 9; type: functional, organism-based; settings: Enterovirus B
[1] = Inhibition of Human enterovirus 71 TW/2231/98 recombinant protease 3C expressed in Escherichia coli JM109 competent cells; set-up: species or system Enterovirus A71
How it was run: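 His-tagged EV71 3C protease expressed in E. coli […] and purified on Ni–NTA. Fluorescence read at 538 nm with excitation at 355 nm. Initial velocities over the first 5 min were plotted against inhibitor concentration and fitted to a hyperbolic activity equation to give IC50.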

RD [2] = assay: Cytotoxicity against human RD cells; type: cell-based
Enterovirus A71 [3] = assay: (§1) Inhibition of Human enterovirus 71 TW/2231/98 recombinant protease 3C expressed in Escherichia coli JM109 competent cells by time dependent assay
How it was run: (§2)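 Time-dependent inactivation: 0.5 μM 3C protease incubated with 1–10 μM inhibitor in the fluorogenic peptide assay (10 mM MES pH 6.5, 25 °C). Activity loss versus incubation time was fitted to a single exponential to give kobs. Half-life (ln2/kobs) was replotted against reciprocal inhibitor concentration to give kinact and Ki.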

[4] = as §1; set-up: species or system Enterovirus A71; how it was run: as §2
Enterovirus A71 [5] = assay: Antiviral activity against Human enterovirus 71 in human rhabdomyosarcoma cells assessed as virus-induced cell death after 72 hrs; type: functional, organism-based; settings: Enterovirus A
How it was run: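 RD cells seeded at 1.1×10^5 cells/mL in DMEM with 10% FBS, grown 24-30 h at 37 °C to about 90% confluence. Virus (100 TCID50) mixed with test compound was adsorbed 1 h at 35 °C, then overlaid with DMEM, 2% FBS, 0.1% DMSO for 72 h at 35 °C. Formaldehyde fixation, crystal violet stain, A570. EC50 is 50% reduction of virus-induced cell death versus virus control. Triplicate, at least twice.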

[6] = Selectivity index, ratio of CC50 for human RD cells to EC50 for Human enterovirus 71; type: toxicity, cell-based; settings: for selectivity ratio: RD cells, read-out: Ratio CC50/EC50
RD [7] = assay: Inhibition of Human enterovirus 71 TW/2231/98 recombinant protease 3C in human RD cells at 0.01 to 1 uM after 48 hrs by Western blotting; type: cell-based; settings: Enterovirus A71
How it was run: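 Confluent RD cells in DMEM with 10% fetal calf serum were infected with EV71 TW/2231/98 at MOI 0.01 with or without compound at 0.01–1 μM. After 48 h, total lysates were run on 12% SDS–PAGE and blotted with mouse monoclonal anti-3C and anti-β-actin antibodies. Detection used an HRP anti-mouse secondary (1:2000) and ECL.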

SMILES	pIC50 [1]	CC50 (RD [2]) [nM]	pEC50 (Enterovirus A71 [5])	other results
CCOC(=O)/C=C/[C@H](C[C@@H]1CCNC1=O)NC(=O)[C@@H](CC(=O)[C@@H](NC(=O)c1cc(C)on1)C(C)C)Cc1ccc(F)cc1 [RUPINTRIVIR]				pEC50 (Echovirus E6): 7.37; pEC50 (Echovirus E9): 7.82
CCOC(=O)/C=C/[C@H](C[C@@H]1CCNC1=O)NC(=O)[C@H](Cc1ccccc1)NC(=O)/C=C/c1ccc2c(c1)OCO2	4.97	> 25000	5.74	
O=C[C@H](C[C@@H]1CCNC1=O)NC(=O)[C@H](Cc1ccccc1)NC(=O)/C=C/c1ccc(Cl)cc1F	> 6.30	5100	8.15	Ratio CC50/EC50 ([6]; rd): 714
O=C[C@H](C[C@@H]1CCNC1=O)NC(=O)[C@H](Cc1ccccc1)NC(=O)OCc1ccccc1	> 6.30	23600	7.51	
CCOC(=O)/C=C/[C@H](C[C@@H]1CCNC1=O)NC(=O)[C@H](Cc1ccccc1)NC(=O)OC(C)(C)C	< 4.70		< 4.70	
CCOC(=O)/C=C/[C@H](C[C@@H]1CCNC1=O)NC(=O)[C@H](Cc1ccccc1)NC(=O)/C=C/c1ccccc1	5.00	8000	5.89	
Cc1cc(/C=C/C(=O)N[C@@H](Cc2ccccc2)C(=O)N[C@H](C=O)C[C@@H]2CCNC2=O)no1	> 6.30	> 25000	6.03	

Further lines, with some results ahead:

pIC50 [1]	SMILES	CC50 (RD [2]) [nM]	pEC50 (Enterovirus A71 [5])	other results
5.09	CCOC(=O)/C=C/[C@H](C[C@@H]1CCNC1=O)NC(=O)[C@H](Cc1ccccc1)NC(=O)/C=C/c1ccc(N(C)C)cc1	21400	5.54	Kinact (Enterovirus A71 [3]): 0.077 min⁻¹; pKi [4]: 5.59
> 6.30	Cc1ccc(/C=C/C(=O)N[C@@H](Cc2ccccc2)C(=O)N[C@H](C=O)C[C@@H]2CCNC2=O)cc1	> 25000	7.59	selectivity ratio [6]: > 1000; Activity (RD [7]): Active
> 6.30	O=C[C@H](C[C@@H]1CCNC1=O)NC(=O)[C@H](Cc1ccccc1)NC(=O)/C=C/c1ccccc1	> 25000	7.02	
> 6.30	O=C[C@H](C[C@@H]1CCNC1=O)NC(=O)[C@H](Cc1ccccc1)NC(=O)/C=C/c1ccc2c(c1)OCO2	> 25000	6.80	
> 6.30	CN(C)c1ccc(/C=C/C(=O)N[C@@H](Cc2ccccc2)C(=O)N[C@H](C=O)C[C@@H]2CCNC2=O)cc1	> 25000	7.74	selectivity ratio [6]: > 1000
